Columns and labels:
[1] = tested on: Human immunodeficiency virus 1; assay: Antiviral activity against wild type HIV1 in presence of 10% FBS; type: functional, organism-based
[2] = tested on: Human immunodeficiency virus 1; assay: Antiviral activity against HIV1 harboring G140S/Q148H double mutant in presence of 10% FBS; type: functional, organism-based
Procedure, shortened: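 HIV-1 carrying G140S/Q148H double-mutant integrase; antiviral EC50 determined with 10% FBS in the medium.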

[3] = Cmax in Sprague-Dawley rat at 0.5 mg/kg, iv measured up to 4 hrs; type: ADME, organism-based; set-up: route intravenous, dose 0.5 mg/kg, time <=4; settings: in vivo
Procedure, shortened: (§1)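 Male Sprague-Dawley rats dosed IV with compound as a PEG-400/ethanol (90:10) solution. Plasma exposure was followed for 4 h, and Cmax, t1/2, clearance and Vss were derived from that profile.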

[4] = Half life in Sprague-Dawley rat at 0.5 mg/kg, iv measured up to 4 hrs; type: ADME, organism-based; settings: in vivo; procedure, shortened: as §1
[5] = Clearance in Sprague-Dawley rat at 0.5 mg/kg, iv measured up to 4 hrs; type: ADME, organism-based; settings: in vivo; procedure, shortened: as §1
[6] = Volume of distribution at steady state in Sprague-Dawley rat at 0.5 mg/kg, iv measured up to 4 hrs; type: ADME, organism-based; settings: in vivo, read-out: Vdss; procedure, shortened: as §1
[7] = Binding affinity to wild type HIV1 integrase; set-up: species or system Human immunodeficiency virus 1
Integrase = Integrase (Human immunodeficiency virus 1, UniProt T1QYY3, G140S/Q148H); assay: Binding affinity to […] HIV1 integrase G140S/Q148H mutant
[8] = Clearance in Beagle dog at 1 mg/kg, iv; type: ADME, organism-based, Canis lupus familiaris; settings: in vivo
[9] = Cmax in Sprague-Dawley rat at 1 mg/kg, iv measured up to 4 hrs; type: ADME, organism-based; set-up: route intravenous, dose 1 mg/kg, time <=4; settings: in vivo; procedure, shortened: as §1
[10] = Half life in Sprague-Dawley rat at 1 mg/kg, iv measured up to 4 hrs; type: ADME, organism-based; settings: in vivo; procedure, shortened: as §1
[11] = Clearance in Sprague-Dawley rat at 1 mg/kg, iv measured up to 4 hrs; type: ADME, organism-based; settings: in vivo; procedure, shortened: as §1
[12] = Volume of distribution at steady state in Sprague-Dawley rat at 1 mg/kg, iv measured up to 4 hrs; type: ADME, organism-based; settings: in vivo, read-out: Vdss; procedure, shortened: as §1
[13] = Volume of distribution at steady state in cynomolgus monkey at 1 mg/kg, iv; type: ADME, organism-based, Macaca fascicularis; settings: in vivo, read-out: Vdss
Procedure, shortened: (§2)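 Cynomolgus monkeys dosed IV or PO with compound formulated as a PEG-400/ethanol (90:10) solution. Oral bioavailability was taken from the PO versus IV exposure.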

[14] = Half life in cynomolgus monkey at 1 mg/kg, iv; type: ADME, organism-based, Macaca fascicularis; settings: in vivo; procedure, shortened: as §2
[15] = Oral bioavailability in Beagle dog at 5 mg/kg; type: ADME, organism-based, Canis lupus familiaris; settings: in vivo
[16] = Volume of distribution at steady state in Beagle dog at 1 mg/kg, iv; type: ADME, organism-based, Canis lupus familiaris; settings: in vivo, read-out: Vdss
[17] = Half life in Beagle dog at 1 mg/kg, iv; type: ADME, organism-based, Canis lupus familiaris; settings: in vivo
[18] = Clearance in cynomolgus monkey at 1 mg/kg, iv; type: ADME, organism-based, Macaca fascicularis; settings: in vivo; procedure, shortened: as §2
[19] = AUC in Sprague-Dawley rat at 5 mg/kg, po; type: ADME, organism-based; set-up: dose 5 mg/kg; settings: in vivo
[20] = Oral bioavailability in Sprague-Dawley rat at 5 mg/kg; type: ADME, organism-based; settings: in vivo
[21] = AUC in Beagle dog at 5 mg/kg, po; type: ADME, organism-based, Canis lupus familiaris; set-up: dose 5 mg/kg; settings: in vivo
[22] = AUC in cynomolgus monkey at 5 mg/kg, po; type: ADME, organism-based, Macaca fascicularis; set-up: dose 5 mg/kg; settings: in vivo; procedure, shortened: as §2
[23] = Oral bioavailability in cynomolgus monkey at 5 mg/kg; type: ADME, organism-based, Macaca fascicularis; settings: in vivo; procedure, shortened: as §2
[24] = tested on: Human immunodeficiency virus 1; assay: Antiviral activity against HIV1 harboring G140S/Q148H double mutant in presence of HSA; type: functional, organism-based
[25] = Ratio of EC50 for Antiviral activity against HIV1 harboring G140S/Q148H double mutant in presence of 10% FBS to EC50 for antiviral activity against HIV1 harboring G140S/Q148H double mutant in presence of HSA; type: functional, Human immunodeficiency virus 1
[26] = tested on: Human immunodeficiency virus 1; assay: Antiviral activity against HIV1 harboring Q148R mutant; type: functional, organism-based

SMILES	EC50 [1] [nM]	EC50 [2] [nM]	also measured
CNC(=O)c1cc(F)ccc1CNC(=O)c1nc2n(c(=O)c1O)CC1CCC2(NC(=O)C(=O)N(C)C)CC1	60	> 8000	
CN(C)C(=O)C(=O)NC12CCC(CC1)Cn1c2nc(C(=O)NCc2ccc(F)cc2)c(O)c1=O	1	10	Cmax [3]: 1.93 µM; half-life [4]: 0.45 h; clearance [5]: 30.5 mL/min/kg; Vd [6]: 0.63 L/kg; Ki [7]: 2 nM; Ki (Integrase): 17 nM
Cc1cc(CNC(=O)c2nc3n(c(=O)c2O)CC2CCC3(NC(=O)C(=O)N(C)C)CC2)ccc1F	0.7	3	clearance [8]: 7 mL/min/kg; Cmax [9]: 5.3 µM; half-life [10]: 12.3 h; clearance [11]: 12.6 mL/min/kg; Vd [12]: 1.2 L/kg; Vd [13]: 0.26 L/kg; half-life [14]: 1.6 h; bioavailability [15]: 83%; Vd [16]: 0.3 L/kg; half-life [17]: 1.6 h; clearance [18]: 13.5 mL/min/kg; AUC [19]: 14.7 µM·h; bioavailability [20]: 103%; AUC [21]: 20.8 µM·h; AUC [22]: 2.89 µM·h; bioavailability [23]: 23%; EC50 [24]: 21 nM; Ratio EC50 [25]: 7; Ki [7]: 2 nM; Ki (Integrase): 8 nM
CN(C)C(=O)C(=O)NC12CCC(CC1)Cn1c2nc(C(=O)NCc2ccc(F)cc2S(C)(=O)=O)c(O)c1=O	11	> 8000	
CN(C)C(=O)C(=O)NC12CCC(CC1)Cn1c2nc(C(=O)NCc2ccc(F)cc2C(F)(F)F)c(O)c1=O	8	> 8000	
Cc1cc(F)ccc1CNC(=O)c1nc2n(c(=O)c1O)CC1CCC2(NC(=O)C(=O)N(C)C)CC1	1.3	558	
CN(C)CC(=O)NC12CCC(CC1)Cn1c2nc(C(=O)NCc2ccc(F)cc2)c(O)c1=O	20	> 8000	
CN(C)C(=O)C(=O)NC12CCC(CC1)Cn1c2nc(C(=O)NCc2ccc(F)cc2Cl)c(O)c1=O	1.3	1320	
CN(C)C(=O)C(=O)NC12CCC(CC1)n1c2nc(C(=O)NCc2ccc(F)cc2)c(O)c1=O	8	> 8000	
CN(C)C(=O)C(=O)NC12CCC(CC1)Cn1c2nc(C(=O)NCc2ccc(F)c(F)c2)c(O)c1=O	0.7	17	
CN(C)C(=O)C(=O)NC12CCC(CC1)Cn1c2nc(C(=O)NCc2ccc(F)cc2F)c(O)c1=O	0.7	37	
CN(C)C(=O)C(=O)NC12CCC(CC1)Cn1c2nc(C(=O)NCc2ccc(F)c(Cl)c2)c(O)c1=O	0.8	6	
CC(C)C(=O)C(=O)NC12CCC(CC1)Cn1c2nc(C(=O)NCc2ccc(F)cc2)c(O)c1=O	2	94	
CN(C)C(=O)NC12CCC(CC1)Cn1c2nc(C(=O)NCc2ccc(F)cc2)c(O)c1=O	14	361	
CN(C)C(=O)C(=O)NC12CCC(CC1)Cn1c2nc(C(=O)NCc2ccc(F)c(C(F)(F)F)c2)c(O)c1=O	1.4	32	
CCOC(=O)C(=O)NC12CCC(CC1)Cn1c2nc(C(=O)NCc2ccc(F)cc2)c(O)c1=O	21	> 8000	
CN(C)C(=O)C(=O)NC12CCC(Cn3c1nc(C(=O)NCc1ccc(F)cc1)c(O)c3=O)C2 (stereo not drawn)	2	39	EC50 [26]: 26 nM
CN(C)C(=O)CNC12CCC(CC1)Cn1c2nc(C(=O)NCc2ccc(F)cc2)c(O)c1=O	7	> 8000	
